We go through one compound from paper PMC10883374 (Science Advances, 2022).

SMILES strings stand for the structures.

Assay [1] has as its target T1, D202A hSAMTOR interaction with GATOR1-KICSTOR (Homo sapiens, UniProt Q1RMZ1, D202A).
T1 sequence (Q1RMZ1 1-405 D202A): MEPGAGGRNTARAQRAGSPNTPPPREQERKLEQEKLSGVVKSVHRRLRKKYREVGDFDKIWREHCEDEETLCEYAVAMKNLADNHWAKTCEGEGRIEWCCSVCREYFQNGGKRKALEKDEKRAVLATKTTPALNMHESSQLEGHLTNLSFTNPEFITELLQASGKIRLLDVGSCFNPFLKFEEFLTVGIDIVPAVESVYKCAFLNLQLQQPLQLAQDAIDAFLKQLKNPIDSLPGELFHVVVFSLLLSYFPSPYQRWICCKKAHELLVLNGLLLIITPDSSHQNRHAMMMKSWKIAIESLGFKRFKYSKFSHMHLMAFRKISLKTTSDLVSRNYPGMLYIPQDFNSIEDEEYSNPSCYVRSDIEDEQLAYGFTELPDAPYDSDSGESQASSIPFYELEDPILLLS
Briefly: Co-IP of Flag-hSAMTOR-D202A with HA-Nprl3 and Myc-Kaptin with or without SAM. It counts as biochemical. Conditions: HEK 293T cell lysates, 0.5 mM SAM.

The target of the next assay is F135A mutant dSAMTOR (Drosophila melanogaster, UniProt Q9W138, F135A). In words: ITC ligand binding, F135A dSAMTOR. Summed up:
(§1)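 Tag-free dSAMTOR, expressed as His6-SUMO fusion in E. coli BL21(DE3), purified by Ni-NTA and gel filtration into 10 mM Hepes pH 7.5, 150 mM NaCl, 1 mM DTT. At 25°C, 1 mM SAM or SAH was titrated into 0.2 mM protein over 20 injections, with a background titration into buffer. Single-site fit gave Kd, ΔH and n; ΔG and ΔS were calculated. Runs: three for measurable binding, two for undetectable binding.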

The target of assay [2] is N-terminal truncated dSAMTOR (Δ1-64) (Drosophila melanogaster, UniProt Q9W138). In words: ITC ligand binding, Δ1-64 dSAMTOR. Summed up: as §1
Assay [3] concerns the target T2, hSAMTOR MTase domain (residues 91 to 405) interaction with GATOR1-KICSTOR (Homo sapiens, UniProt Q1RMZ1).
T2 sequence (Q1RMZ1 91-405): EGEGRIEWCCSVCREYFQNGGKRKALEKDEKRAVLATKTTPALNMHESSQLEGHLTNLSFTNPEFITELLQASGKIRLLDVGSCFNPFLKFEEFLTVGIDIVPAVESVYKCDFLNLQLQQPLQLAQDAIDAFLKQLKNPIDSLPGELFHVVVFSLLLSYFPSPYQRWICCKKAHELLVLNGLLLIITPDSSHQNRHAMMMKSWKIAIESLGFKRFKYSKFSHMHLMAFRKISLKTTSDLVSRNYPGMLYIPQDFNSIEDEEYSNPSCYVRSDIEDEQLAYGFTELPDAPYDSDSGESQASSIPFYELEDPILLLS
T2 sequence (Q12980 1-569 partner): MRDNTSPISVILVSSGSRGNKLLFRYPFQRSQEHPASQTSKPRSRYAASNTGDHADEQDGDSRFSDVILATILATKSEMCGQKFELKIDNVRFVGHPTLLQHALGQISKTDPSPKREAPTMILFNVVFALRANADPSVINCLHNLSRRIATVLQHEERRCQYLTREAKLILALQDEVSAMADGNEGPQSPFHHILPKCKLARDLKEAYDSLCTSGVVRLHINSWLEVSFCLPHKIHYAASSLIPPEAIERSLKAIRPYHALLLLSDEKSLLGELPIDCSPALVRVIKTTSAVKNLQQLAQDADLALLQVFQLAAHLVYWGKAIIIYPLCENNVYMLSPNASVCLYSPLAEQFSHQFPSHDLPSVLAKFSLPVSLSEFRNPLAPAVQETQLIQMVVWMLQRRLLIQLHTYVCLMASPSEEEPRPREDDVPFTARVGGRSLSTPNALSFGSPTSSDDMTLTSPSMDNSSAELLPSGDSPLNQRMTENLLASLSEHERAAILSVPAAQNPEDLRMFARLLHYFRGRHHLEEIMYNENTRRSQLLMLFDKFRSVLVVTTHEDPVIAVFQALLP
T2 sequence (Q9Y664 1-436 partner): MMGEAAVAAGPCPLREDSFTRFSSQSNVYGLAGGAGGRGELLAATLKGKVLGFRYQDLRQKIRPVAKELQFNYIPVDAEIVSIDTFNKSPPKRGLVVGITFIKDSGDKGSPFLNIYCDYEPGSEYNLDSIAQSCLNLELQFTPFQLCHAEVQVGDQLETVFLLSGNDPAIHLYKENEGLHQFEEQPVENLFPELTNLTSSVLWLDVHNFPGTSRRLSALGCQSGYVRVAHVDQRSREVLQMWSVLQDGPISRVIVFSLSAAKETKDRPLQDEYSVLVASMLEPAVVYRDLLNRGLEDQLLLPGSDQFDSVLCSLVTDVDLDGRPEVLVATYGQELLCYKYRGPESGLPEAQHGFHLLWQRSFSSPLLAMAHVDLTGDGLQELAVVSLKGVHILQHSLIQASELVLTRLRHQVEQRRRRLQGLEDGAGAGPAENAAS
Briefly: Co-IP of hSAMTOR C-terminal MTase domain. It counts as biochemical. The settings on record: hSAMTOR CTD alone, HEK 293T cell lysates, 0.5 mM SAM.

Another assay addresses V66W/E67P mutant dSAMTOR (Drosophila melanogaster, UniProt Q9W138, E67P/V66W). In words: ITC ligand binding, V66W/E67P dSAMTOR. Summed up:
as §1

Sequence of V66W/E67P mutant dSAMTOR (Q9W138 whole entry V66W/E67P): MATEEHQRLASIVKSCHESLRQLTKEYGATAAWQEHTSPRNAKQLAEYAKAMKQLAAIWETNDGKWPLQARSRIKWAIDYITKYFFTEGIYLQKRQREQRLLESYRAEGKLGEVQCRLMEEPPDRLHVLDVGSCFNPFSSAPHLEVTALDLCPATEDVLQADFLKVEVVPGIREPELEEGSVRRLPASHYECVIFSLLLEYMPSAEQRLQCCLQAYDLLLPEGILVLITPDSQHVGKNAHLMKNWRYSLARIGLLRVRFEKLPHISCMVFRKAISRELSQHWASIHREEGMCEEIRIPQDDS
Sequence of F135A mutant dSAMTOR (Q9W138 whole entry F135A, the tested form may be a part): as the sequence (Q9W138 whole entry V66W/E67P) above, with W66V, P67E, F135A counted along it
Sequence of N-terminal truncated dSAMTOR (Δ1-64) (Q9W138 65-302, stated change not applied): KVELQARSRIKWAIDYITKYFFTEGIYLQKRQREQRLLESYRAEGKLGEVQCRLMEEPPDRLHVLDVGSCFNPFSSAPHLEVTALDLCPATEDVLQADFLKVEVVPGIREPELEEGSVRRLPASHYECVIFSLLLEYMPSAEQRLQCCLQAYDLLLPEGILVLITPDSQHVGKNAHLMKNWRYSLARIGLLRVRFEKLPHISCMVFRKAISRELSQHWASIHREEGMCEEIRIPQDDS

As for `C[S+](CC[C@H](N)C(=O)[O-])C[C@H]1O[C@@H](n2cnc3c(N)ncnc32)[C@H](O)[C@@H]1O` (stereo partly shown) [SAM, S-adenosylmethionine], the “effect of SAM on interaction of hSAMTOR with GATOR1-KICSTOR (co-IP)” value in assay [1] was “comparable interactions with GATOR1 and KICSTOR in both the absence and presence of SAM”. The results for the equilibrium dissociation constant (Kd) (on F135A mutant dSAMTOR; in assay [2]; on V66W/E67P mutant dSAMTOR) were 6.46 ± 0.4 µM, 6.78 ± 0.75 µM and 9.47 ± 0.81 µM, respectively. Also, on F135A mutant dSAMTOR (F135A vs WT dSAMTOR, ITC), the “increase of binding affinity compared to the WT dSAMTOR” value is on record as < 2 fold. Moreover, the n value is recorded as 0.79 ± 0.01 on F135A mutant dSAMTOR (ITC, 25°C, F135A dSAMTOR); 0.91 ± 0.01 in assay [2] (ITC, 25°C, Δ1-64 dSAMTOR); 0.88 ± 0.02 on V66W/E67P mutant dSAMTOR (ITC, 25°C, V66W/E67P dSAMTOR). In addition, the ΔH on F135A mutant dSAMTOR (ITC, 25°C, F135A dSAMTOR) was -5.24 ± 0.11 kcal/mol; in assay [2] (ITC, 25°C, Δ1-64 dSAMTOR), -1.16 ± 0.01 kcal/mol; at V66W/E67P mutant dSAMTOR (ITC, 25°C, V66W/E67P dSAMTOR), -3.01 ± 0.08 kcal/mol. The same compound registered a TΔS in assay [2] (ITC, 25°C, Δ1-64 dSAMTOR) of 5.89 kcal/mol. Also, the “effect of SAM on interaction of the MTase domain with GATOR1-KICSTOR (co-IP)” value in assay [3] was “no apparent effect”.

What is called Kd is the constant that tells how readily two partners part at equilibrium. A lower Kd goes with tighter binding.
